Test results reported in ChEMBL document CHEMBL4130635, “2,4-Diaminoquinazolines as Dual Toll-like Receptor (TLR) 7/8 Modulators for the Treatment of Hepatitis B Virus” (J Med Chem, 2018).
Active and inactive are the calls of the source. The rule behind the calls is not given here.

Legend:
Liver [1] = test: Effect on cytokine profile in C57BL/6J mouse liver assessed as IFNgamma levels at 30 mg/kg, po by multiplex assay; type: functional
Procedure, shortened: (§1)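 Single oral gavage in 20% HP-β-CD to healthy C57BL/6 mice, groups of 15 at 0.3, 1, 3, 10 or 30 mg/kg. Three mice per group sacrificed at 0.5, 1, 2, 4 or 7 h. Plasma and liver cytokines by multiplex, maximum level reported, rounded to nearest multiple of 5.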

Cynomolgus monkey [2] = test: Activation of monocytes in cynomolgus monkey plasma assessed as upregulation of MCP1 levels at 9 mg/kg, po after 24 hrs by Luminex assay (reference value: 385 pg/ml); type: functional, Macaca fascicularis
Cynomolgus monkey [3] = test: Activation of monocytes in cynomolgus monkey plasma assessed as upregulation of IL1Ra levels at 1 mg/kg, po after 24 hrs by Luminex assay (reference value: 320 pg/ml); type: functional, Macaca fascicularis
Liver [4] = test: Anti-inflammatory activity in C57BL/6J mouse liver assessed as IL-10 levels at 30 mg/kg, po by multiplex assay (reference value: 2 pg/g); type: functional; procedure, shortened: as §1
Cynomolgus monkey [5] = test: Effect on cytokine profile in cynomolgus monkey plasma assessed as IP10 levels at 30 mg/kg, po after 24 hrs by Luminex assay (reference value: 18.5 pg/ml); type: functional, Macaca fascicularis
Procedure, shortened: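 Healthy cynomolgus monkeys given single oral doses of 1, 3, 9 and 30 mg/kg, with a 2-week wash-out planned between doses. Systemic cytokine levels in plasma were sampled at 0.5, 1, 2, 4, 9 and 24 h postdose.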

Cynomolgus monkey [6] = test: Proinflammatory activity in cynomolgus monkey plasma assessed as TNFalpha levels at 3 mg/kg, po after 24 hrs by Luminex assay (reference value: 285 pg/ml); type: functional, Macaca fascicularis
Liver [7] = test: Proinflammatory activity in C57BL/6J mouse liver assessed as TNFalpha levels at 1 mg/kg, po by multiplex assay (reference value: 15 pg/g); type: functional, organism-based
[8] = biological target: Voltage-gated inwardly rectifying potassium channel KCNH2 (Homo sapiens, UniProt Q12809); test: Inhibition of radioligand binding to human ERG expressed in HEK293 cell membranes by scintillation counting method
[9] = Protein binding in dog plasma fraction at 5 uM after 4.5 hrs LC-MS/MS-based rapid equilibrium dialysis method; type: ADME, cell-free, Canis lupus familiaris; conditions: read-out: PPB (converted)
Cynomolgus monkey [10] = test: Toxicity in cynomolgus monkey assessed as induction of emesis at 30 mg/kg, po after 1 hr postdosing; type: organism-based, Macaca fascicularis; conditions: in vivo
Cynomolgus monkey [11] = test: Induction of ISG response in cynomolgus monkey plasma assessed as upregulation of Mx1 mRNA expression at 1 mg/kg, po after 24 hrs by Fluidigm RT-qPCR analysis (reference value: 1); type: functional, Macaca fascicularis
Procedure, shortened: (§2)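 Cynomolgus monkeys, single oral doses of 1, 3, 9 and 30 mg/kg with a planned 2-week wash-out between doses. Systemic ISG (ISG15, Mx1, OAS1) mRNA was measured by Fluidigm RT-qPCR at 1, 2, 4, 8 and 24 h postdose.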

Liver [12] = test: Upregulation of IP-10 mRNA expression levels in C57BL/6J mouse liver at 30 mg/kg, po by RT-qPCR analysis (reference value: 1); type: functional
Plasma [13] = test: Induction of IFNalpha levels in C57BL/6J mouse plasma at 0.3 mg/kg, po by ELISA; type: functional, organism-based
[14] = Inhibition of CYP450 (unknown origin); type: ADME; conditions: human
Liver [15] = test: Upregulation of IP-10 mRNA expression levels in C57BL/6J mouse liver at 0.3 mg/kg, po by RT-qPCR analysis (reference value: 1); type: functional
Cynomolgus monkey [16] = test: Activation of monocytes in cynomolgus monkey plasma assessed as upregulation of MCP1 levels at 30 mg/kg, po after 24 hrs by Luminex assay (reference value: 385 pg/ml); type: functional, Macaca fascicularis
Plasma [17] = test: Proinflammatory activity in C57BL/6J mouse plasma assessed as TNFalpha levels at 3 mg/kg, po by multiplex assay (reference value: 70 pg/ml); type: functional
Liver [18] = test: Proinflammatory activity in C57BL/6J mouse liver assessed as IL-1beta levels at 1 mg/kg, po by multiplex assay; type: functional
Cynomolgus monkey [19] = test: Induction of ISG response in cynomolgus monkey plasma assessed as upregulation of Isg15 mRNA expression at 9 mg/kg, po after 24 hrs by Fluidigm RT-qPCR analysis (reference value: 1); type: functional, Macaca fascicularis; procedure, shortened: as §2
[20] = tested on: Toll-like receptor 7/8 (Homo sapiens); test: Agonist activity at TLR7/8 in human PBMCs assessed as decrease in intracellular HBV-rcDNA levels in human hepatocytes infected with HBV genotype C for 12 days followed by exposure to conditioned supernatant from up to 5 uM compound treated PBMCs measured after 42 days
[21] = tested on: Toll-like receptor 7/8 (Homo sapiens); test: Agonist activity at TLR7/8 in human PBMCs assessed as decrease in HBeAg levels in human hepatocytes infected with HBV genotype C for 12 days followed by exposure to conditioned supernatant from up to 5 uM compound treated PBMCs measured after 42 days
Cynomolgus monkey [22] = test: Induction of ISG response in cynomolgus monkey plasma assessed as upregulation of Isg15 mRNA expression at 3 mg/kg, po after 24 hrs by Fluidigm RT-qPCR analysis (reference value: 1); type: functional, Macaca fascicularis; procedure, shortened: as §2
[23] = tested on: Toll-like receptor 7/8 (Homo sapiens); test: Agonist activity at TLR7/8 in human PBMCs assessed as decrease in intracellular HBV RNA levels in human hepatocytes infected with HBV genotype C for 12 days followed by exposure to conditioned supernatant from up to 5 uM compound treated PBMCs measured after 42 days
[24] = Protein binding in mouse plasma fraction at 5 uM after 4.5 hrs LC-MS/MS-based rapid equilibrium dialysis method; type: ADME, cell-free; conditions: read-out: PPB (converted)
Cynomolgus monkey [25] = test: Upregulation of Tlr7 expression in cynomolgus monkey plasma at 30 mg/kg, po after 24 hrs by Fluidigm RT-qPCR analysis (reference value: 1.8); type: functional, Macaca fascicularis
Liver [26] = test: Proinflammatory activity in C57BL/6J mouse liver assessed as IL-6 levels at 1 mg/kg, po by multiplex assay (reference value: 10 pg/g); type: functional
Cynomolgus monkey [27] = test: Activation of monocytes in cynomolgus monkey plasma assessed as upregulation of MCP1 levels at 3 mg/kg, po after 24 hrs by Luminex assay (reference value: 385 pg/ml); type: functional, Macaca fascicularis
[28] = biological target: TLR7 and TLR8 (Homo sapiens) (UniProt Q9NYK1+Q9NR97); test: Agonist activity at TLR7/8 in human PBMCs co-cultured with primary human hepatocytes infected with HBV genotype C for 12 days assessed as increase in fractalkine sCD40L levels up to 5 uM measured after 42 days
Plasma [29] = test: Anti-inflammatory activity in C57BL/6J mouse plasma assessed as IL-10 levels at 1 mg/kg, po by multiplex assay (reference value: 120 pg/ml); type: functional; procedure, shortened: as §1
Cynomolgus monkey [30] = test: Plasma concentration in cynomolgus monkey at 9 mg/kg, po by LC-MS analysis; type: ADME, organism-based, Macaca fascicularis; conditions: in vivo

Chain of TLR7 and TLR8 (Homo sapiens) (Q9NR97 whole entry, looked up): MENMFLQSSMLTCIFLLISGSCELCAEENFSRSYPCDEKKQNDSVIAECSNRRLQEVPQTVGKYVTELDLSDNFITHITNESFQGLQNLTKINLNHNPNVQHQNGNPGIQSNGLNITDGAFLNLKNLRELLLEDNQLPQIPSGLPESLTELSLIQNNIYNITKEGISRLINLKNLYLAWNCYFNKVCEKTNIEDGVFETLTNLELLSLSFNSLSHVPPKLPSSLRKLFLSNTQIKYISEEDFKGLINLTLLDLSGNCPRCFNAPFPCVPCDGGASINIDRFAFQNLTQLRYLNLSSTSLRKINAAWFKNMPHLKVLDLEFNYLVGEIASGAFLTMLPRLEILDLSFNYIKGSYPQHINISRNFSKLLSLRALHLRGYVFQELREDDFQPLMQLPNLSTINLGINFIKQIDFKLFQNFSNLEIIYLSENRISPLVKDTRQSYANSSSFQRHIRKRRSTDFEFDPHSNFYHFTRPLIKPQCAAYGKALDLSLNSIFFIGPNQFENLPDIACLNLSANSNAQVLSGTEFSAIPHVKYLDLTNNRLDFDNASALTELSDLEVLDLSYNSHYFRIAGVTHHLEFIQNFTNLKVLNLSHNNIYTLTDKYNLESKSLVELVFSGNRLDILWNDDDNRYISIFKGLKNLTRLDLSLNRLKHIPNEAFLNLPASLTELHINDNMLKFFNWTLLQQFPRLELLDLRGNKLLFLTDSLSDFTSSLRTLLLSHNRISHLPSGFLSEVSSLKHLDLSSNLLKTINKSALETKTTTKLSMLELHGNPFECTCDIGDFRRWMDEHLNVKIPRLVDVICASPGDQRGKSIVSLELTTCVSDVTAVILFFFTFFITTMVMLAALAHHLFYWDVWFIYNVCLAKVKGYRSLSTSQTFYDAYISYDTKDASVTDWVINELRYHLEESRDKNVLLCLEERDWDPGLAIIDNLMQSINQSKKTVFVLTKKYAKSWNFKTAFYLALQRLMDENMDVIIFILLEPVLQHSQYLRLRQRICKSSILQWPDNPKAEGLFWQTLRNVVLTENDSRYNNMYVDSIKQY
Chain of TLR7 and TLR8 (Homo sapiens) (Q9NYK1 whole entry, looked up): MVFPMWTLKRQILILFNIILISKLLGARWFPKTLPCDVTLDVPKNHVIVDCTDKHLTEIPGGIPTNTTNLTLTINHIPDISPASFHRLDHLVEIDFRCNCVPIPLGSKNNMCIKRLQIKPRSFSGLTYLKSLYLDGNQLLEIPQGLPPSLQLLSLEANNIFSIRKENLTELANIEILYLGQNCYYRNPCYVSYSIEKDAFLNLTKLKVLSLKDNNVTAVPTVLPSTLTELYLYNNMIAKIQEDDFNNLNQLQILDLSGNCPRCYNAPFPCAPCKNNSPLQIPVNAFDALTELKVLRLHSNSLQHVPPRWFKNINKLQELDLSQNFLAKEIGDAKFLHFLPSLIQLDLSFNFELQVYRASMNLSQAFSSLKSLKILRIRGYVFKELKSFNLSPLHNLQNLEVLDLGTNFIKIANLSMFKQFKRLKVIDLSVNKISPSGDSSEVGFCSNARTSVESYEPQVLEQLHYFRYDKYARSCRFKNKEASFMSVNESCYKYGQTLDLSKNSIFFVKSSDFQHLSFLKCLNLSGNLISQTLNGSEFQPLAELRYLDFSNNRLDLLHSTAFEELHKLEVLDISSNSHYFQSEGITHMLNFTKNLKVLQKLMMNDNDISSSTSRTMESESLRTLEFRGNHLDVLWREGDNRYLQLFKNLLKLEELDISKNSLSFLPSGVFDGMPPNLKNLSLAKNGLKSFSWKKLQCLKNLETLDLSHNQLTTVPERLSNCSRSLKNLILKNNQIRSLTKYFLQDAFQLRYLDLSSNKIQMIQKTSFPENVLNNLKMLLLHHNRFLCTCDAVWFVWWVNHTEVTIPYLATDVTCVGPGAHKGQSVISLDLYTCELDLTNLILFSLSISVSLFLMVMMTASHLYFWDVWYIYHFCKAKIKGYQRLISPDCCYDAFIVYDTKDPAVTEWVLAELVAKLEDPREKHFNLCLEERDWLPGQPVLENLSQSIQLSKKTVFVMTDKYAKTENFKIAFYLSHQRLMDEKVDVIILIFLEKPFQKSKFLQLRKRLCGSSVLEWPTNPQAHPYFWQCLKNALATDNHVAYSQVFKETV
Chain of Voltage-gated inwardly rectifying potassium channel KCNH2 (Q12809 whole entry): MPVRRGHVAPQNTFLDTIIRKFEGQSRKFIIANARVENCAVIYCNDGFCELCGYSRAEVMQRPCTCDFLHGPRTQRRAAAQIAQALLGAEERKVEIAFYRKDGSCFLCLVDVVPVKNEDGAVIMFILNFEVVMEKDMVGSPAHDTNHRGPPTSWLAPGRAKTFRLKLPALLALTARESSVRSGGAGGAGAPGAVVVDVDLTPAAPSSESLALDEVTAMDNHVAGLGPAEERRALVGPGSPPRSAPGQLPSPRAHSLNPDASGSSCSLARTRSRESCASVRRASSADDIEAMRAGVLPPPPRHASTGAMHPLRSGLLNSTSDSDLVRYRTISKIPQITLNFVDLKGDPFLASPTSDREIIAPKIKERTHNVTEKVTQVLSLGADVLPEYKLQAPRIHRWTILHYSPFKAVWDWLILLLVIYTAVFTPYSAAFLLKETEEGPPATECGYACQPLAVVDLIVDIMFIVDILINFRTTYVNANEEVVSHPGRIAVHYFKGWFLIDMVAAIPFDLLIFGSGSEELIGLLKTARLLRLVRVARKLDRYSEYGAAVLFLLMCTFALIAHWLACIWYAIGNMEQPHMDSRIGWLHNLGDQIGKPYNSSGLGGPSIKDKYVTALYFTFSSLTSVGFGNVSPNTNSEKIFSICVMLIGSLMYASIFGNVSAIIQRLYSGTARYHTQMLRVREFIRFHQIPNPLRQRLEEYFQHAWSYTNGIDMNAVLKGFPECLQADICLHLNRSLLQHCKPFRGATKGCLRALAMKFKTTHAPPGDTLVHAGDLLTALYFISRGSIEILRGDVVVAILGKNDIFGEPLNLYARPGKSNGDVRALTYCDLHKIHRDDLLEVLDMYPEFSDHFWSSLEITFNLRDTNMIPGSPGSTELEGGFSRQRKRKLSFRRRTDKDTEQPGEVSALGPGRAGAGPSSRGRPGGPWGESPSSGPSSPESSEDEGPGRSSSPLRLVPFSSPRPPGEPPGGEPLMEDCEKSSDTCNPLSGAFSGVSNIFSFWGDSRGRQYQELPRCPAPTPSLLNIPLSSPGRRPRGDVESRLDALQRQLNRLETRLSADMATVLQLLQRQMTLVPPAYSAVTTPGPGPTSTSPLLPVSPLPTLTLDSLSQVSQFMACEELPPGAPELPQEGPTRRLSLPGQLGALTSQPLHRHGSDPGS

SMILES: CCC[C@@H](CCO)Nc1nc(N)nc2c(F)cccc12
- Activity (Liver [1]): 700 pg/g
- Activity (Cynomolgus monkey [2]): 8890 pg/mL
- Activity (Cynomolgus monkey [3]): 805 pg/mL
- Activity (Liver [4]): 5185 pg/g
- Activity (Cynomolgus monkey [5]): 8195 pg/mL
- Activity (Cynomolgus monkey [6]): 70 pg/mL
- Activity (Liver [7]): Below limit of detection
- IC50 [8]: > 10 µM
- fraction unbound at 4.5 h, 5 µM [9]: 0.59
- Activity (Cynomolgus monkey [10]): Toxic
- fold change (FC) (Cynomolgus monkey [11]): 40
- fold change (FC) (Liver [12]): 1180
- Activity (Plasma [13]): Below limit of detection
- inhibition (INH) [14]: Not Active
- fold change (FC) (Liver [15]): 35
- Activity (Cynomolgus monkey [16]): >10000 pg/mL
- Activity (Plasma [17]): 1665 pg/mL
- Activity (Liver [18]): 16445 pg/g
- fold change (FC) (Cynomolgus monkey [19]): 560
- Activity [20]: Active
- Activity [21]: Dose-dependent effect
- fold change (FC) (Cynomolgus monkey [22]): 145
- Activity [23]: Active
- fraction unbound at 4.5 h, 5 µM [24]: 0.4
- fold change (FC) (Cynomolgus monkey [25]): 4.2
- Activity (Liver [26]): 905 pg/g
- Activity (Cynomolgus monkey [27]): 7720 pg/mL
- Activity [28]: Active
- Activity (Plasma [29]): 485 pg/mL
- Cp (Cynomolgus monkey [30]): 200 ng/mL
